XiGFP reactiv: activators of X-chromosome reactivation in mouse fibroblasts; XiGFP mouse fibroblasts, % GFP-positive cells imaging, 3 d; cells co-treated with 5-aza-dC sensitizer; scaled so ellipticine positive control = 100%; activation, % at 7.58 µM; actives 0.055% (n = 360,000);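 active = mean normalized replicate activation at least 10% and every replicate at or above 10%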
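System: 68-5-11 XiGFP fibroblast line | Buffer or medium: DMEM containing 5-aza-dC | Compound: Single point | Times: Compounds 3 days, fix/stain 15 min at room temperature | Benchmarks: Positive control ellipticine, 6 µM final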
INS-1E GSIS act: primary screen for activators of insulin secretion dependent on glucose, INS-1E cells, GLuc reporter luminescence; INS-1E GLuc reporter insulin secretion, 2-3 h; activation, % at 16.6 µM; actives 0.61% (n = 370,000);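 active = lowest replicate activation of at least 40%, so every replicate reaches that level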
EWS-Fli block: inhibitors of EWS/Fli oncoprotein transcriptional activity; A673 NR0B1-luciferase reporter, viability-normalised; inhibition, % at 12.6 µM; AID 651661; actives 0.67% (n = 350,000);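 active = mean inhibition of at least 50% after viability correction, with every replicate also passing that limit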;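 note: firefly luciferase signal divided by Alamar Blue viability fluorescence both relative to DMSO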
PGC1a acetyl inh: PGC1a acetylation modulation, inhibitor mode | U2OS PGC1a acetylation, AlphaScreen anti-acetyl-lysine; with virally co-expressed GCN5 acetyltransferase | inhibition, % at 15.6 µM | actives 0.17% (n = 350,000) | AID 651687;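 active = every replicate shows inhibition of at least 40%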
PAX8 inh HTS: PAX8 transcriptional activity inhibition. actives 1.2% (n = 360,000). inhibition, % at 12.6 µM. RMG-I TPO-luciferase reporter, SteadyGlo, 24 h;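 active = mean replicate inhibition at least 60% with every replicate also reaching 60%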;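 note: luciferase light reporting Pax8 driven TPO promoter activity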
AF4-AF9 inh: inhibitors of human MLL-AF4/AF9 interaction; P42568; AlphaScreen, biotin-AF4 peptide binding to FLAG-AF9; inhibition, % at 10 µM; actives 0.47% (n = 350,000);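 active = every replicate reaching a set inhibition limit, whatever the replicate mean, cut at about 25% in these data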
Target sequence (P42568 whole entry, looked up): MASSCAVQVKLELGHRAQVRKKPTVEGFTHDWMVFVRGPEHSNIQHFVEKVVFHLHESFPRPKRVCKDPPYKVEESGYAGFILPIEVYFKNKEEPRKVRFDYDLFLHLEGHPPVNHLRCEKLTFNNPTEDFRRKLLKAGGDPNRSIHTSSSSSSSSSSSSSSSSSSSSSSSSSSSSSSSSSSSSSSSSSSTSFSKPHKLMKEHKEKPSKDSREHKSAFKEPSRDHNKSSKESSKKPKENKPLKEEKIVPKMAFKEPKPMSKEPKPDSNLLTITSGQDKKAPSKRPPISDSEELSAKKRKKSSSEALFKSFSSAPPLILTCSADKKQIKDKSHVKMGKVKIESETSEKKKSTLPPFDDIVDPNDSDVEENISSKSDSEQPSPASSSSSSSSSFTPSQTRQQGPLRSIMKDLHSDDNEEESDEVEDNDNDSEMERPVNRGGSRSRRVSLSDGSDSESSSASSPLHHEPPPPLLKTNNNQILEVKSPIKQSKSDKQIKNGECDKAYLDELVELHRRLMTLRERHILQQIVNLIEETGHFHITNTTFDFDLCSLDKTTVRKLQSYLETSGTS
Hits are given with their value; i = inactive; nt = no result shown. A selection: hits, their analogues and other compounds. The true share with any hit is near 2.1%.

SMILES | XiGFP reactiv | INS-1E GSIS act | EWS-Fli block | PGC1a acetyl inh | PAX8 inh HTS | AF4-AF9 inh
CCOC(=O)Cn1c(=NC(=O)c2nc3ccccc3s2)sc2cc(S(N)(=O)=O)ccc21 | i | 68 | nt | nt | i | nt
CNC(=O)C[C@@H]1CC[C@H]2[C@H](COc3ccc(NC(=O)Nc4ccccc4F)cc3C(=O)N2C)O1 | i | i | i | i | i | i
O=C(CSc1nnc(-c2ccc(Br)cc2)o1)Nc1cccc(C(=O)O)c1 | i | i | nt | i | 83 | i
CCCCCCCCCCCCCCCC[n+]1ccc(C(N)=O)cc1 | i | i | nt | i | 111 | nt
C[C@H]1CN([C@@H](C)CO)S(=O)(=O)c2ccc(C#CCN(C)C)cc2O[C@@H]1CN(C)Cc1cccnc1 | i | i | i | i | nt | i
CC(C)Oc1ccccc1C1CC(=O)Nc2cc3c(cc21)OCCO3 (centres undefined) | nt | nt | nt | i | 80 | nt
CCCc1cn([C@H]2C[C@@H]3O[C@@H](CO)CC[C@@H]3O[C@@H]2CCc2ccc(-c3cccc(OC)c3)cc2)nn1 | nt | nt | i | i | i | i
O=C(Oc1c(-c2ccccc2)oc2ccccc2c1=O)c1ccccc1 | nt | i | nt | i | nt | nt
CCOC(=O)C1CCCN(C(=O)C2COc3ccccc3O2)C1 (centres undefined) | i | 42 | i | i | i | i
COc1ccc(CCNC(C(=O)Nc2cc(C)cc(C)c2)c2ccccc2)cc1 (centres undefined) | i | i | i | nt | i | i
C#CCOCCOCCOCCNc1nc(N2CCN(C(=O)[C@H](CCCCN)n3cc([C@@H](N)C(C)CC)nn3)CC2)nc(N2CCN(C(=O)[C@H](Cc3ccc(O)cc3)n3cc([C@@H](N)CC(C)C)nn3)CC2)n1 (some centres undefined) | i | i | i | i | i | 30.1
Cn1cc(C(=O)NCc2ccc(Cl)cc2)c(=O)c2cc(S(=O)(=O)N3CCOCC3)ccc21 | i | i | nt | i | i | i
CCCN(C)C[C@@H]1Oc2ncc(-c3cccnc3)cc2C(=O)N([C@H](C)CO)C[C@H]1C | i | i | i | i | nt | i
CCOC(=O)C1=C(C)NC(SC)=C(C#N)C1CC(C)C (centres undefined) | i | i | 54 | i | i | i
O=S(=O)(NCC[C@H]1CC[C@H](NS(=O)(=O)c2cccc(Cl)c2)[C@@H](CO)O1)c1cccc(F)c1 | i | i | i | i | i | i
C[C@H]1CN([C@@H](C)CO)C(=O)Cc2cc(NC(=O)CCCCCC(=O)Nc3ccccc3N)ccc2O[C@@H]1CN(C)Cc1ccccc1 | i | i | i | i | i | i
CC(=O)Oc1c(Cl)cc(Cl)cc1/C=C/c1ccc2ccccc2n1 | nt | nt | nt | i | nt | nt
CO[C@H]1CN(C)C(=O)c2ccc(NC(=O)Cc3ccccc3)cc2OC[C@H](C)N(C(C)=O)C[C@H]1C | i | i | i | i | nt | i
OCC(CCc1c[nH]c2ccccc12)c1c[nH]c2ccccc12 (centres undefined) | i | i | i | nt | i | 41
COc1ccc(S(=O)(=O)N(C)c2ccc(C(=O)N3CCOCC3)cc2)cc1OC | nt | i | i | nt | nt | i
O=c1c(Cl)c(Cl)cnn1Cc1nnc(-c2ccccc2Br)o1 | i | i | i | nt | 98 | i
C[C@@H]1CN([C@@H](C)CO)C(=O)c2cc(NC(=O)Nc3ccc(F)cc3)ccc2O[C@@H](C)CCCCO[C@H]1CN(C)C(=O)CCCN(C)C | i | i | i | i | i | i
CC(=O)N(C)C[C@@H]1Oc2c(NS(C)(=O)=O)cccc2C(=O)N(C)C[C@H]1C | i | i | nt | nt | nt | nt
CC(C)C1CC(N(C)C)=CC(=S)N1 (centres undefined) | i | i | i | nt | 78.2 | i
CC(=O)N1[C@@H]2c3ccc(-c4ccccc4)c(=O)n3C[C@@H]2[C@@H](CO)[C@@H]1C(=O)N(C)C | i | i | i | i | i | i
SMILES | XiGFP reactiv | INS-1E GSIS act | EWS-Fli block | PGC1a acetyl inh | PAX8 inh HTS | AF4-AF9 inh
COc1ccc(-c2ccc3c(c2)[C@H]2[C@H](CCN2S(=O)(=O)c2ccc(OC)cc2)[C@H](CO)N3C)cc1 | i | i | i | i | 94.6 | i
N#Cc1ccccc1NC(=O)C1SC(=Nc2ccccc2)C(C(=O)Nc2ccc(Cl)cc2)=C1N (centres undefined) | i | nt | i | i | i | i
CC=Cc1ccc2n(c1=O)C[C@H]1[C@H](CO)[C@@H](C(=O)NC3CCC3)[C@@H]2N1S(=O)(=O)c1cn(C)cn1 (mixture of isomers) | i | i | i | nt | i | i
CSc1ccccc1NC(=O)CN1c2ccccc2CC1C (centres undefined) | i | i | i | i | i | 51.0
C[C@@H]1CCCCO[C@H](CN(C)C(=O)Nc2ccc(C(F)(F)F)cc2)[C@H](C)CN([C@@H](C)CO)C(=O)c2cc(NC(=O)CCC(F)(F)F)ccc2O1 | i | i | i | i | i | i
CN1CCN(C(=O)C[C@@H]2C[C@H]3c4cc(NC(=O)Nc5ccccc5)ccc4O[C@H]3[C@@H](CO)O2)CC1 | i | i | i | i | i | nt
O=[N+]([O-])c1ccc(N2N=C(c3ccccc3)CC2c2ccccc2O)cc1 (centres undefined) | 32 | i | i | nt | i | i
CCCN(C)C[C@@H]1OCCCC[C@@H](C)Oc2ccc(NC(=O)Nc3ccc4c(c3)OCO4)cc2C(=O)N([C@H](C)CO)C[C@H]1C | i | i | i | i | i | 25
CCN1C(=O)CS/C1=N\S(=O)(=O)c1ccc(Cl)cc1 | i | i | i | i | i | i
C[C@@H]1CN([C@H](C)CO)C(=O)c2cccc(NS(C)(=O)=O)c2O[C@H]1CN(C)C(=O)NC1CCCCC1 | i | i | i | i | i | i
COc1ccc(N=C2SCC(c3ccc(C)cc3)=NN2CCO)cc1 | i | i | i | 78 | i | i
CCOCCOC(=O)C(C)Oc1ccc(Oc2ncc(Cl)cc2Cl)cc1 (centres undefined) | i | i | i | i | 70.8 | i
O=C(C[C@H]1CC[C@H]2[C@@H](COC[C@@H](O)CN2S(=O)(=O)c2cccc(Cl)c2)O1)Nc1ccc(-c2ccccc2)cc1 | i | i | i | i | 87 | i
COCC(=O)N(C)C[C@H]1Oc2cc(-c3cccnc3)ccc2S(=O)(=O)N([C@H](C)CO)C[C@H]1C | i | i | i | i | nt | i
O=C(C[C@@H]1CC[C@H]2[C@@H](COC[C@H](O)CN2CCC(F)(F)F)O1)NCC1CCCCC1 | i | i | i | i | i | nt
N/C(=N\OC(=O)c1ccccc1Cl)c1ccccn1 | nt | i | 54 | i | nt | i
C[C@H](CO)N1C[C@H](C)[C@@H](CN(C)Cc2ccc(Oc3ccccc3)cc2)Oc2ccc(N(C)C)cc2C1=O | i | i | i | i | i | 37

Screening data from PubChem.
